The record followed here is ChEMBL document CHEMBL1128507, “Design and synthesis of potent retinoid X receptor selective ligands that induce apoptosis in leukemia cells” (J Med Chem, 1995).

The target of assay [1] is T1, Retinoic acid receptor RXR-gamma (Mus musculus, UniProt P28705).
T1 sequence (P28705 whole entry): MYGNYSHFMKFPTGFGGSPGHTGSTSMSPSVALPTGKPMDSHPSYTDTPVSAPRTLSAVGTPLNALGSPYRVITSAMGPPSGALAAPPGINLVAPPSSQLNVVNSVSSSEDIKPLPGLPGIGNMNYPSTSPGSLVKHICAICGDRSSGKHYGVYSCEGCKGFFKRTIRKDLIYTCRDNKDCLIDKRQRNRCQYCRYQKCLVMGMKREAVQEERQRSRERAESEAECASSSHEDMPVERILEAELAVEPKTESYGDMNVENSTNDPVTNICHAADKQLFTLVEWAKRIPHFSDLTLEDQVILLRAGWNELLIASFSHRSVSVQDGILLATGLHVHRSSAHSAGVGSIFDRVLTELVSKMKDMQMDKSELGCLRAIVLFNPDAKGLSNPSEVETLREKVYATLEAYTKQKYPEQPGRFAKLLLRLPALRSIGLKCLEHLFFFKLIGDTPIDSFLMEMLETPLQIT
The assay is described as follows: Ability to activate gene expression at Retinoic acid receptor RXR-gamma was evaluated in a cotransfection assay. In a few lines:
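CV-1 cells cotransfected with the RXR-gamma receptor, using an automated 96-well format. Values are either one experiment in triplicate or the mean ± SEM of at least two experiments, each in triplicate.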

Assay [2] concerns the target T2, Retinoic acid receptor RXR-beta (Mus musculus, UniProt P28704).
T2 sequence (P28704 whole entry): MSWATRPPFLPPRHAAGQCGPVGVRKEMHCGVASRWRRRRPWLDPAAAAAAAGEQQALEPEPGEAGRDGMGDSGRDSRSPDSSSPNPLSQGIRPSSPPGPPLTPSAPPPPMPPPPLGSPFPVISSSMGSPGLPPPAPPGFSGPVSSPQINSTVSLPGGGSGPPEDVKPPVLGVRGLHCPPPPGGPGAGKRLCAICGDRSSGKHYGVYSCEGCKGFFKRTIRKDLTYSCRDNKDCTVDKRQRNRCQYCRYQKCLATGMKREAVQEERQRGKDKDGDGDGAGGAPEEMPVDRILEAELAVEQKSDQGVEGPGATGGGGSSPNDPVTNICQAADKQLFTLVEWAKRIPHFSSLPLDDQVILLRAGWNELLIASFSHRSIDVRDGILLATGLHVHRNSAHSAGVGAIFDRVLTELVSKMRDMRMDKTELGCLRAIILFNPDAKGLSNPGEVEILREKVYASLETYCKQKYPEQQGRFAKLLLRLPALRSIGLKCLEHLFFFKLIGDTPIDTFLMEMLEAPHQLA
Description: Ability to activate gene expression at Retinoic acid receptor RXR-beta was evaluated in a cotransfection assay.

For assay [3], the target named is T1, Retinoic acid receptor RXR-gamma. The assay is described as follows: Binding affinity to Retinoic acid receptor RXR-gamma was evaluated in a competitive binding assay. In a few lines: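 Receptor from baculovirus. Competition binding used [3H]-9-cis-RA as the radioligand for RXRs. Kd was calculated with the Cheng-Prussof equation. Values are mean ± SEM of about three experiments, or a single experiment in triplicate.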

Assay [4] deals with T3, Retinoic acid receptor RXR-alpha (Homo sapiens, UniProt P19793).
T3 sequence (P19793 whole entry): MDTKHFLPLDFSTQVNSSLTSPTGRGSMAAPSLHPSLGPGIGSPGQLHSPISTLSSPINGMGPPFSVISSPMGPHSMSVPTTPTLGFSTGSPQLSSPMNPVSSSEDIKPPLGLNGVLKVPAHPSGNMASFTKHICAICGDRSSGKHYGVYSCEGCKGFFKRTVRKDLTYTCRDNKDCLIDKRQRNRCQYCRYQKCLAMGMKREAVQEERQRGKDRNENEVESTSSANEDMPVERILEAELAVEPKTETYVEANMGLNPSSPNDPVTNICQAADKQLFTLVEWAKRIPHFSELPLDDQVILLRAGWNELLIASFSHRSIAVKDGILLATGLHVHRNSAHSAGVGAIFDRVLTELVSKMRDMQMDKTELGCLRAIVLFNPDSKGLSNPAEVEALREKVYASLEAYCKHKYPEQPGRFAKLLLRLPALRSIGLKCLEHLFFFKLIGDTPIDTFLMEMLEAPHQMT
The assay is described as follows: Ability to bind directly to Retinoic acid receptor RXR-alpha was evaluated in a competitive binding assay.

In assay [5] the target is T2, Retinoic acid receptor RXR-beta. Description: Binding affinity to Retinoic acid receptor RXR-beta was determined in a competitive binding assay.
The target in assay [6] is T3, Retinoic acid receptor RXR-alpha. Description: Ability to activate gene expression at Retinoic acid receptor RXR-alpha was evaluated in a cotransfection assay.

For `Cc1cc2c(cc1C(C)(C)c1ccc(C(=O)O)cc1)C(C)(C)CCC2(C)C`, the EC50 in assay [1] was 0.65 µM; in assay [2] it was 1.9 µM; in assay [6] it was 0.65 µM. The Kd in assay [3], in assay [4] and in assay [5] was above 1 µM each time.
In the case of `CC(C)=C(c1ccc(C(=O)O)cc1)c1cc2c(cc1C)C(C)(C)CCC2(C)C`, the values for the 50% effective concentration (EC50) in assay [1], in assay [2] and in assay [6] were 0.24 µM, 0.13 µM and 0.3 µM, respectively. Moreover, the dissociation constant (Kd) in assay [3] came to 0.15 µM; in assay [4], 0.05 µM; in assay [5] it was 0.16 µM.
With `Cc1cc2c(cc1C1(c3ccc(C(=O)O)cc3)CO1)C(C)(C)CCC2(C)C` (configuration not stated), the figures for the EC50 in assay [1], in assay [2] and in assay [6] were 0.047 µM, 0.067 µM and 0.051 µM, respectively. Further, the figures for the Kd in assay [3], in assay [4] and in assay [5] were 0.547 µM, 0.67 µM and 0.19 µM, respectively.
In the case of `Cc1cc2c(cc1C(=O)c1cccc(C(=O)O)c1)C(C)(C)CCC2(C)C`, the concentration giving a half-maximal response (EC50) in assay [1], in assay [2] and in assay [6] was above 10 µM each time. The Kd in assay [3], in assay [4] and in assay [5] was above 1 µM each time.
As to `C=C(c1ccc(C(=O)O)cc1)c1cc2c(cc1C)C(C)(C)CCC2`, the concentration for a half-maximal effect (EC50) amounted to 0.6 µM in assay [1], 0.77 µM in assay [2] and 1.2 µM in assay [6]. In addition, the Kd stood at 1.74 µM in assay [3], 1.16 µM in assay [4] and 0.853 µM in assay [5].
Regarding `C=C(c1ccc(C(=O)O)cc1)c1cc2c(cc1C)CCCC2(C)C`, the EC50 in assay [1] was found to be 2.6 µM; in assay [2], 2.4 µM; in assay [6] it was 2.4 µM. In addition, the dissociation constant Kd in assay [3], in assay [4] and in assay [5] was above 1 µM each time.
`Cc1cc2c(cc1C(=O)c1ccccc1C(=O)O)C(C)(C)CCC2(C)C`: the EC50 in assay [1], in assay [2] and in assay [6] was above 10 µM in each case. The Kd in assay [3], in assay [4] and in assay [5] was above 1 µM in each case.
As to `C=C(c1ccc(C(=O)O)cc1)c1cc2c(cc1C)C(C)(C)C(C)C2(C)C` (configuration not stated), the EC50 was determined as 0.5 µM in assay [1], 0.28 µM in assay [2] and 0.3 µM in assay [6]. Further, the dissociation constant Kd in assay [3] was determined as 0.283 µM; in assay [4], 0.176 µM; in assay [5] it was 0.291 µM.
For `Cc1cc2c(cc1Oc1ccc(C(=O)O)cc1)C(C)(C)CCC2(C)C`, the results for the concentration for a half-maximal effect (EC50) in assay [1], in assay [2] and in assay [6] were 0.43 µM, 1.9 µM and 1 µM, respectively. In addition, the Kd in assay [3] was found to be 0.45 µM; in assay [4], 0.52 µM; in assay [5], 0.77 µM.
As for `Cc1cc2c(cc1C1(c3ccc(C(=O)O)cc3)CC1)C(C)(C)CCC2(C)C`, the half-maximal effective concentration (EC50) in assay [1] stood at 0.017 µM; in assay [2], 0.022 µM; in assay [6], 0.026 µM. The values for the equilibrium dissociation constant (Kd) in assay [3], in assay [4] and in assay [5] were 0.025 µM, 0.046 µM and 0.07 µM, respectively.
With `Cc1cc2c(cc1Cc1ccc(C(=O)O)cc1)C(C)(C)CCC2(C)C`, the EC50 in assay [1] amounted to 0.44 µM; in assay [2], 1.2 µM; in assay [6], 0.46 µM. Besides, the Kd in assay [3], in assay [4] and in assay [5] was above 1 µM in each case.
In the case of `Cc1cc2c(cc1C(C)c1ccc(C(=O)O)cc1)C(C)(C)CCC2(C)C` (configuration not stated), the half-maximal effective concentration (EC50) in assay [1] was found to be 0.34 µM; in assay [2], 0.31 µM; in assay [6], 0.47 µM. Besides, the values for the Kd in assay [3], in assay [4] and in assay [5] were 0.2 µM, 0.11 µM and 0.15 µM, respectively.
